Calls of active or inactive are those of the source. The calls are words filed in the database; no cut-off is given here. Where a SMILES comes first, the peptide text is derived from it. Bridges are numbered along the chain shown (N, C = ends). Roman numbers before positions name the chains, in order. [ ]: non-standard residue; d: D form. The star is where a group is joined. 5TAMRA = CN(C)c1ccc2c(c1)Oc1cc(N(C)C)ccc1C21OC(=O)c2cc(C(=O)*)ccc21; Cha = N[C@@H](CC1CCCCC1)C(=O)O
Assays:
[1] = Drug localization in lysosomes of human HeLa cells at 100 nM incubated for 3 hrs by NAO probe based analysis; format: ADME, subcellular, Lysosome; conditions: 0.1 µM
How it was run: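 HeLa cells given TAMRA-labelled peptide 100 nM for 3 h and cardiolipin stained with NAO (100 nM, 1 h), with or without 20 μM CCCP for 30 min; LysoTracker 50 nM. Confocal images, Pearson r from five independent images (63×) per condition.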

Lipid bilayer = assay: Binding affinity to cardiolipin-rich POPC/POPE by SPR analysis
[2] = Drug uptake in CCCP-damaged mitochondria of human HeLa cells at 100 nM incubated for 3 hrs by MitoTracker probe based assay; format: ADME; conditions: 0.1 µM
How it was run: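 HeLa cells given TAMRA-labelled peptide 100 nM for 3 h with MitoTracker staining; mitochondria damaged with 20 μM CCCP (30 min) or by CCCP during time-lapse confocal imaging. Red/green Pearson r calculated.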

HeLa [3] = assay: Cytoprotective activity against CCCP-induced cell death in human HeLa cells assessed as increase in cell survival measured for 4 hrs by fluorescence based analysis; format: functional
Mitochondria = assay: Inhibition of CCCP -induced mitochondrial ROS generation in human HeLa cells incubated for 190 mins followed by CCCP addition measured after 90 mins by MitoSOX probe based analysis; format: functional; conditions: dose 5-20 nM
How it was run: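 HeLa cells seeded, stained 24 h later with MitoSOX 5 μM for 10 min, washed, HBSS, read on plate reader at 37 °C (Ex/Em 510/580 nm).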

HeLa [4] = assay: Induction of CCCP-reduced ATP production in human HeLa cells incubated for 3 hrs followed by CCCP addition measured after 1 hr by luminescence based analysis; format: functional, cell-based; conditions: dose 5-20 nM, time 4.0 hrs
How it was run: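 Cellular ATP measured by luminescence with an ATP detection kit after peptide pretreatment.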

HeLa [5] = assay: Reversal of H2O2-induced mitochondrial damage in human HeLa cells assessed as formation of long cristae at 50 to 100 nM preincubated for 2 hrs followed by H2O2 addition for 2 hrs by TEM analysis; format: functional, cell-based; conditions: dose 50-100 nM, time 4.0 hrs
How it was run: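 HeLa cells were pretreated with 50 or 100 nM peptide for 2 h, then exposed to 0.5 mM H2O2 for 2 h. They were fixed in Karnovsky's fixative (pH 7.2), postfixed in osmium, embedded in Spurr's resin and stained with uranyl acetate/lead citrate for TEM. Cristae longer than 0.5 μm were counted from at least 50 mitochondrial images.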

[6] = Drug uptake in human HeLa cells at 100 nM incubated for 3 hrs in presence of M-beta-CD by FACS analysis; format: ADME, cell-based; conditions: 0.1 µM
How it was run: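 HeLa cells pretreated 30 min with the endocytosis inhibitor (methyl-β-cyclodextrin for cholesterol depletion), then given 100 nM TAMRA-labelled peptide for 3 h and analysed by FACS.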

[7] = Drug localization in endosomes of human HeLa cells expressing endosome markers at 100 nM incubated for 3 hrs by GFP based analysis; format: ADME, subcellular; conditions: 0.1 µM
How it was run: (§1)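 HeLa cells expressing early-endosome GFP marker (16 h) given TAMRA-labelled peptide 100 nM for 3 h plus LysoTracker 50 nM; confocal imaging with Pearson correlation.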

[8] = Drug localization in lysosomes of human HeLa cells expressing endosome markers at 100 nM incubated for 3 hrs by LysoTracker probe based analysis; format: ADME, subcellular, Lysosome; conditions: 0.1 µM; how it was run: as §1
Mus musculus [9] = assay: Protection against colistin-induced nephrotoxicity in C57BL/6 mouse model assessed as reduction in blood BUN level at 1 mg/kg, ip administered once every other day measured upto 7 days; format: functional, organism-based; conditions: time <= 7.0 day
How it was run: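 Male C57BL/6 mice, 7 weeks: colistin 20 mg/kg sc daily for 7 days, peptide 1 mg/kg ip every other day, n = 5 per group. BUN by autoanalyzer and creatinine by modified Jaffe reaction after 7 days; mean ± SEM.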

Mus musculus [10] = assay: Protection against colistin-induced nephrotoxicity in C57BL/6 mouse model assessed as reduction in tubular casts at 1 mg/kg, ip administered once every other day measured after 7 days by […] analysis; format: functional, organism-based; conditions: time 7.0 day
How it was run: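 Seven-week-old male C57BL/6 mice got colistin 20 mg/kg SC daily for 7 days plus peptide 1 mg/kg intraperitoneally every other day; groups of n = 5 (control, colistin, colistin + peptide). Kidneys were taken at day 7. Cytochrome C was detected by immunohistochemistry (citrate antigen retrieval, HRP-polymer detection, hematoxylin counterstain). Sections were also stained with PAS and Masson's trichrome to score histologic damage and fibrosis.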

Mus musculus [11] = assay: Protection against colistin-induced nephrotoxicity in C57BL/6 mouse model assessed as reduction in P-21 level at 1 mg/kg, ip administered once every other day measured after 7 days by IHC analysis; format: functional, organism-based; conditions: time 7.0 day
How it was run: (§2)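 Male C57BL/6 mice, 7 weeks: colistin 20 mg/kg sc daily for 7 days, peptide 1 mg/kg ip once every other day, n = 5 per group. Day-7 kidney sections, citrate antigen retrieval, immunohistochemistry with HRP polymer secondary and hematoxylin counterstain; PAS and Masson's trichrome for damage.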

Mus musculus [12] = assay: Protection against colistin-induced nephrotoxicity in C57BL/6 mouse model assessed as increase in SOD-1 level at 1 mg/kg, ip administered once every other day measured after 7 days by IHC analysis; format: functional, organism-based; conditions: time 7.0 day; how it was run: as §2
Mus musculus [13] = assay: Protection against colistin-induced nephrotoxicity in C57BL/6 mouse model assessed as appearance of cristae formation in mitochondria of kidney at 1 mg/kg, ip administered once every other day measured after 7 days by TEM analysis; format: functional, organism-based; conditions: time 7.0 day
How it was run: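 Male C57BL/6 mice, 7 weeks, given colistin 20 mg/kg sc daily for 7 days with peptide 1 mg/kg ip once every other day, n = 5 per group; kidney mitochondria examined by TEM.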

Epithelial cell = assay: Reversal of H2O2-induced IL-1beta mRNA level in human tubular epithelial cells at 10 to 100 nM by qPCR analysis; format: functional, cell-based; conditions: dose 10-100 nM
Mus musculus [14] = assay: Protection against […] C57BL/6 mouse model assessed as reduction in serum creatinine level at 1 mg/kg, ip administered thrice a week prior to induction of bilateral ischemia-reperfusion injury measured after 6 days; format: functional, organism-based; conditions: time 6.0 day
Mus musculus [15] = assay: Protection against […] C57BL/6 mouse model assessed as decrease in NGAL level at 1 mg/kg, ip administered thrice a week prior to induction of bilateral ischemia-reperfusion injury measured after 6 days by IHC analysis; format: functional, organism-based; conditions: time 6.0 day
Mus musculus [16] = assay: Protection against […] C57BL/6 mouse model assessed as decrease in NGAL level at 1 mg/kg, ip administered thrice a week prior to induction of bilateral ischemia-reperfusion injury measured after 6 days by Western blot analysis; format: functional, organism-based; conditions: time 6.0 day
Mus musculus [17] = assay: Protection against […] C57BL/6 mouse model assessed as increase in NQO-1 mRNA level at 1 mg/kg, ip administered thrice a week prior to induction of bilateral ischemia-reperfusion injury measured after 6 days by qPCR analysis; format: functional, organism-based; conditions: time 6.0 day
Mus musculus [18] = assay: Protection against […] C57BL/6 mouse model assessed as increase in IL-10 mRNA level at 1 mg/kg, ip administered thrice a week prior to induction of bilateral ischemia-reperfusion injury measured after 6 days by qPCR analysis; format: functional, organism-based; conditions: time 6.0 day
Mus musculus [19] = assay: Protection against […] C57BL/6 mouse model assessed as increase in ATP6 mRNA level at 1 mg/kg, ip administered thrice a week prior to induction of bilateral ischemia-reperfusion injury measured after 6 days by qPCR analysis; format: functional, organism-based; conditions: time 6.0 day

CC(=O)N[C@@H](CC1CCCCC1)C(=O)N[C@H]1CSSC[C@@H](C(=O)N[C@@H](CCCNC(=N)N)C(N)=O)NC(=O)[C@H](CC2CCCCC2)NC(=O)[C@H](CCCNC(=N)N)NC(=O)[C@H](CCCNC(=N)N)NC(=O)[C@H](CC2CCCCC2)NC(=O)[C@H](CC(C)C)NC(=O)[C@H](CCCNC(=N)N)NC(=O)[C@@H](NC(=O)[C@H](CC2CCCCC2)NC(=O)c2ccc3c(c2)C(=O)OC32c3ccc(N(C)C)cc3Oc3cc(N(C)C)ccc32)CSSC[C@@H](C(=O)N[C@@H](CCCNC(=N)N)C(N)=O)NC(=O)[C@H](CC2CCCCC2)NC(=O)[C@H](CCCNC(=N)N)NC(=O)[C@H](CCCNC(=N)N)NC(=O)[C@H](CC2CCCCC2)NC(=O)[C@H](CC(C)C)NC(=O)[C@H](CCCNC(=N)N)NC1=O (I: Ac-[Cha]CRL[Cha]RR[Cha]CR-NH2 / II: 5TAMRA-[Cha]CRL[Cha]RR[Cha]CR-NH2; disulfide I:2-II:9, I:9-II:2)
Drug uptake [1]: Active
Activity (Lipid bilayer): Active
Drug uptake [2]: Active
Activity (HeLa [3]): Active
inhibition (Mitochondria): Dose-Dependent Effect
Activity (HeLa [4]): Dose-Dependent Effect
Activity (HeLa [5]): Active
Drug uptake [6]: Not Active
Drug uptake [7]: Not Active
Drug uptake [8]: Active
Activity (Mus musculus [9]): Active
Activity (Mus musculus [10]): Active
Activity (Mus musculus [11]): Active
Activity (Mus musculus [12]): Active
Activity (Mus musculus [13]): Active
Activity (Epithelial cell): Active
Activity (Mus musculus [14]): Active
Activity (Mus musculus [15]): Active
Activity (Mus musculus [16]): Active
Activity (Mus musculus [17]): Active
Activity (Mus musculus [18]): Active
Activity (Mus musculus [19]): Active
